# High-throughput results (PubChem BioAssay)
# A selection: hits, their analogues and other compounds. The true share with any hit is near 1.8%.
# M5 PAM: potentiates acetylcholine response at human M5 receptor | CHO-K1 hM5, Fluo-8 calcium, ACh EC20 PAM; 0% = ACh EC20, 100% = ACh EC100 | hit rate 0.3% among 360,000 | activation, % at 3 µM;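 active = activation above the run cutoff, the mean activation of all test compounds plus 3 SD, cut at about 18% in these data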
#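 Assay system: CHO-K1 hM5 cells / Incubation: Fluo-8 loading 80 min at 37 °C plus 30 min room temperature / Technique: Fluo-8 calcium dye fluorescence, kinetic read / Repeats: single replicate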
# CHRM4 agonist: agonists of human muscarinic M4 receptor (CHRM4); P08173; AID 624127; CHO-K1 hM4/Gqi5, Fluo-8 calcium fluorescence; vehicle 0%, full acetylcholine response 100%; activation, % at 3 µM; hit rate 0.14% among 360,000;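 active = activation above the run mean over all test wells plus 3 SD, cut at about 32% in these data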;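 note: peak over basal fluorescence ratio per well then scaled between controls; 0% = DMSO wells and 100% = acetylcholine at EC100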
# Target sequence (P08173 whole entry, looked up): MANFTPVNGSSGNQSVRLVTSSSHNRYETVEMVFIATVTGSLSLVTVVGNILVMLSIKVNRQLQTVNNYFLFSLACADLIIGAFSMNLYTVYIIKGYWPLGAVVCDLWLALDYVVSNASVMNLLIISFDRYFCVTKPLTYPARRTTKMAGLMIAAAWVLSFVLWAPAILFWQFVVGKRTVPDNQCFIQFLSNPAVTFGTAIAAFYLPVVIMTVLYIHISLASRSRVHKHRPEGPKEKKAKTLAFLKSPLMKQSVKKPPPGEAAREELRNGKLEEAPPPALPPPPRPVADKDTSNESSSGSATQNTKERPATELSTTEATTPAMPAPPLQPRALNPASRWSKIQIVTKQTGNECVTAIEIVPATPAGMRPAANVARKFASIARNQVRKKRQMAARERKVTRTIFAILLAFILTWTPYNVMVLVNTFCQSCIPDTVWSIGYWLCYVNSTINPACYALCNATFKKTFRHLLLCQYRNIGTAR
# CHRM5 agonist: CHRM5 agonism in calcium assay | hit rate 0.19% among 360,000 | CHO-K1 hM5 cells, Fluo-8 calcium fluorescence; 0% DMSO wells, 100% maximal acetylcholine response | P08912 | activation, % at 3 µM;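 active = activation above the run's mean over test compounds plus 3 SD, cut at about 23% in these data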;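 note: signal is peak over basal fluorescence ratio across the kinetic read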
# CHRM4 PAM: CHRM4 positive allosteric modulation; CHO-K1 hM4/Gqi5, Fluo-8 calcium fluorescence, ACh EC20; 0% = ACh EC20, 100% = maximal ACh; activation, % at 3 µM; hit rate 0.4% among 360,000;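 active = activation above its plate's cutoff, the mean activation of sample wells plus 3 SD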
# CHRM5 antagonist: antagonists of human muscarinic M5 receptor (CHRM5); hit rate 0.59% among 360,000; CHO-hM5 cells, Fluo-8 calcium fluorescence, ACh EC80; inhibition, % at 3 µM;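 active = inhibition above a per-plate cutoff, the mean of that plate's test compounds plus 3 SD, cut at about 27% in these data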;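 note: 0% = acetylcholine EC80 with DMSO and 100% = DMSO without agonist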
# M4 antag: antagonists of human muscarinic M4 receptor (CHRM4). P08173. CHO-hM4 cells, ACh EC80, Fluo-8 calcium fluorescence. inhibition, % at 3 µM. hit rate 0.73% among 360,000. AID 624125;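 active = inhibition above its plate's cutoff, the mean inhibition of sample wells plus 3 SD, cut at about 27% in these data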;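 note: 0% = acetylcholine EC80 with DMSO and 100% = DMSO without agonist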
# * marks the source's active call; other numbers are inactive results.
SMILES,M5 PAM,CHRM4 agonist,CHRM5 agonist,CHRM4 PAM,CHRM5 antagonist,M4 antag
C=C1C(C)C2C(Cc3ccccc3)NC(=O)C23C(OC(C)=O)C=CC(C)(O)CC(C)CC=CC3C1O (stereo not drawn),21.0*,1.6,4.3,7.3,-12.3,-19.1
NC(Cc1ccc(Cl)cc1)c1csc(Nc2ncccn2)n1 (stereo not drawn),0.1,1.9,4.1,-13.6,0.2,96.3*
Cc1ccc(-c2cc(-c3ccccc3)cc(-c3ccccc3)[n+]2-c2ccccc2)cc1,-41.6,21.0,-4.6,-21.9,48.6*,79.1*
CC[N+]12CCC(CC1)C(C(O)(c1ccccc1)c1ccccc1)C2 (stereo not drawn),-32.3,0.3,-17.8,-44.4,85.9*,71.9*
CCNC(=S)N(C)CCc1cc2c(c(OC)c1C=C1C(=O)N(C)C(=O)N(C)C1=O)OCO2,12.0,0.3,-10.8,-5.3,-6.9,1.4
NCCc1ccc(OCc2ccccc2)c(OCc2ccccc2)c1,15.1,33.7*,9.8,8.3,2.5,21.2
CC(C)(C)n1nnnc1C(c1ccccc1)N1CCC2(CC1)C(=O)NCN2c1ccccc1 (stereo not drawn),1.0,7.5,5.6,-0.8,-0.9,-7.5
CC(C)NC(=O)c1ccc(N2CC3CC(C2)c2cccc(=O)n2C3)c([N+](=O)[O-])c1 (stereo not drawn),2.4,1.3,4.2,3.5,2.3,2.9
Cc1nc2ccc(Br)cc2c(=O)n1-c1ccc([N+](=O)[O-])c(C(F)(F)F)c1,-26.9,12.3,11.4,-11.9,31.6*,20.2
CSCCC(c1nnnn1C1CCCCC1)N1CCC2(CC1)C(=O)NCN2c1ccccc1 (stereo not drawn),5.1,2.2,2.0,4.0,8.2,-9.3
CC1(C)CCCN1CCC(C(N)=O)(c1ccccc1)c1ccccc1,-35.8,0.2,-10.6,-10.1,99.1*,97.9*
CC1(C)CN=C(Nc2ccc(F)c(Cl)c2)S1,-1.0,35.1*,14.9,8.6,3.3,4.4
CN1/C(=C\C=C2C(=O)NC(=S)NC2=O)C(C)(C)c2ccccc21,-23.9,23.1,103.7*,-13.7,22.4,14.7
CN(C)P(=NC(=S)c1cccn1C)(N(C)C)N(C)C,-26.0,1.5,-7.4,-15.2,27.3*,20.0
CCc1ccc(N2C(=O)NC(=O)/C(=C\c3cc(C)n(-c4cc(C(=O)O)cc(C(=O)O)c4)c3C)C2=O)cc1,5.7,2.2,-0.9,18.4*,-2.5,-14.3
CC1CC2C(C(O)CC3(C)C(O)CCC23)C2(C)CCC(=O)C=C12 (stereo not drawn),-8.2,2.5,1.6,0.3,16.3,-2.2
COc1cccc(C(c2nnnn2-c2ccc3c(c2)OCCO3)N2CCC(n3c(=O)[nH]c4ccccc43)CC2)c1OC (stereo not drawn),-9.5,23.2,29.8*,-9.9,14.6,13.2
O=C(c1ccc(C(F)(F)F)cc1)C1CCCN(C2CCSCC2)C1 (stereo not drawn),-11.0,1.7,-10.3,-21.1,-7.2,24.4
COC(=O)C1=C(c2ccc(F)cc2F)C[C@@H]2CC[C@H]1N2C(=O)NCc1ccco1,-6.3,1.8,-4.8,6.9,8.6,2.9
O=c1cc(C(F)(F)F)c2cc3c4c(c2o1)CCCN4CCC3,-16.3,85.6*,71.4*,-15.8,51.6*,44.8*
CCN(CC(=O)Nc1ccc(NC(C)=O)cc1)C(=O)CSC(c1ccccc1)c1ccccc1,-0.3,7.5,0.5,1.7,3.9,1.3
O=C(O)C(O)(c1ccccc1)C1CCCCC1 (stereo not drawn),4.4,1.6,-1.6,12.3,3.2,-8.3
COc1ccc(-n2nnnc2C(c2cccs2)N2CCC(n3c(=O)[nH]c4ccccc43)CC2)cc1 (stereo not drawn),-21.2,17.5,4.1,-9.1,7.0,36.4*
COc1cc(C(=O)OC2C[C@H]3CC[C@@H](C2)N3C)ccc1O (stereo partly drawn),-0.4,-0.4,-7.5,-3.8,1.2,3.5
Clc1ccc2c(c1)C(OC1CN3CCC1CC3)c1ccccc1CS2 (stereo not drawn),-17.8,15.7,-2.5,-41.8,99.0*,99.1*
Cc1ccc(C[n+]2c(-c3ccc(C)cc3)cc(-c3ccc(C)cc3)cc2-c2ccc(C)cc2)cc1,-29.1,19.1,2.6,-3.2,37.4*,21.4
